Results from paper PMC7201918 (The Journal of Experimental Medicine, 2020).

How the values were obtained:
WT mouse BM neutrophils = experiment: SOCS mRNA expression by real-time PCR in BM neutrophils; type: cell-based; conditions: purified mouse BM neutrophils, 100 ng/ml GM-CSF, later time points
[1] = test system: human blood neutrophils and monocytes; experiment: Immunoblotting of pSTAT5 and CIS in human blood neutrophils and monocytes; type: cell-based; conditions: GM-CSF stimulation
In short: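 Blood neutrophils and monocytes from healthy human donors were treated with GM-CSF. pSTAT5, CIS and β-actin were immunoblotted from RIPA lysates (protease and phosphatase inhibitors, BCA-normalized) run on 4–12% Bis-Tris gels and detected by chemiluminescence. One experiment representative of three.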

CIS−/− BM neutrophils = experiment: Immunoblot of JAK-STAT/MAPK/Akt phosphorylation in WT or CIS−/− BM neutrophils; type: cell-based, mouse
In short: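 Ly6G-selected bone marrow neutrophils (≥95% pure) were primed with GM-CSF (100 ng/ml) for 3 h, washed, and held in cytokine-free medium for various times. Cells were lysed in RIPA buffer containing protease and phosphatase inhibitors, and loading was normalized by BCA assay. Lysates were separated on 4–12% Bis-Tris gels, transferred to PVDF, and detected by chemiluminescence. One of three independent experiments.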

[2] = test system: CD131 (GM-CSFRβ) on BM neutrophils; experiment: Flow-cytometric analysis of CD131; type: cell-based, mouse; conditions: CIS−/− compared with WT neutrophils from 50:50 chimeric mice; n = 4 mice
In short: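 Surface CD131 was measured by flow cytometry on bone marrow neutrophils from WT:CIS−/− (50:50) chimeric mice. Cells were analysed naive (t0) and after stimulation with recombinant G-CSF or GM-CSF (100 ng/ml). n = 4 mice pooled from two independent experiments.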

[3] = test system: WT or CIS−/− BM neutrophils; type: cell-based, mouse; conditions: for cleaved caspase-3 induction upon cytokine withdrawal: G-CSF: WT and CIS−/− neutrophils, GM-CSF: CIS−/− relative to WT; for Mcl-1 expression: WT and CIS−/− neutrophils, G-CSF or GM-CSF preconditioning
In short: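 Purified bone marrow neutrophils were exposed to recombinant G-CSF or GM-CSF (100 ng/ml) for 3 h, then replenished with cytokine-free medium for the indicated times. RIPA lysates with protease and phosphatase inhibitors were BCA-normalized. They were resolved on 4–12% Bis-Tris gels, blotted to PVDF, and developed by HRP chemiluminescence.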

[4] = test system: BM neutrophils from WT and CIS−/− mice; experiment: CXCL2 and CCL3 secretion by BM neutrophils; type: cell-based, mouse; conditions: CIS−/− vs WT neutrophils, GM-CSF for 24 h; n = 3 mice
CCRL2 on BM neutrophils = experiment: Flow-cytometric analysis of CCRL2 surface expression on BM neutrophils; type: cell-based, mouse; conditions: CIS−/− vs WT neutrophils; n = 3 mice
[5] = test system: BM monocytes from WT and CIS−/− mice; experiment: Differentiation of BM monocytes into CD11c+ GM-Macs; type: cell-based, mouse; conditions: CIS-deficient relative to WT monocytes; n = 4 mice
In short: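 Monocytes were purified from bone marrow by anti-CD115 magnetic positive selection (>95% purity). They were cultured with recombinant GM-CSF at 100 ng/ml in RPMI 1640 with antibiotics and 10% heat-inactivated FCS for the indicated times. The frequency of CD11c+ GM-Macs was determined by flow cytometry. n = 4 mice pooled from two independent experiments.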

[6] = test system: BM monocytes from WT and CIS−/− mice; experiment: Chemokine; type: cell-based, mouse; conditions: 8 h after GM-CSF stimulation, n = 3 mice
In short: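 Bone marrow monocytes from WT and CIS−/− mice were isolated by anti-CD115-biotin/anti-biotin microbead positive selection (>95% purity). They were stimulated with recombinant GM-CSF at 100 ng/ml for 8 h in RPMI 1640 with antibiotics and 10% heat-inactivated FCS. Ccl17 and Ccl22 mRNA was measured by real-time PCR, normalized to Gapdh. n = 3 mice, one experiment.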

[7] = test system: WT and CIS−/− BM neutrophils; experiment: RNASeq of BM neutrophils after GM-CSF stimulation; type: cell-based, mouse; conditions: GM-CSF 100 ng/ml
In short: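 Neutrophils were FACS-sorted from WT and CIS−/− bone marrow (PI– CD3– CD19– CD115– CD11b+ Ly6G+; 99–100% purity). They were left unstimulated or stimulated with recombinant GM-CSF at 100 ng/ml for 4 h and 24 h. RNA libraries underwent single-end 75 bp sequencing on a NextSeq 500 (~20 million reads per sample), and reads were quality-checked with fastqc.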

[8] = test system: WT and CIS−/− BM eosinophils; experiment: Generation of eosinophils from BM cells in IL-5; type: cell-based, mouse; conditions: IL-5 for 3 d, n = 3 mice
eosinophils = conditions: ref Burnham et al., 2013; Matsumoto et al., 1997; Yoshimura et al., 1995; cited from earlier work
[9] = test system: GM-CSF (Csf2fl/fl:R26CreERT2 mice); experiment: EAE with tamoxifen-induced GM-CSF deletion; type: in vivo, mouse; conditions: tamoxifen by oral gavage after EAE onset in Csf2fl/fl:R26CreERT2 mice; n = 12 mice
IL-18 = conditions: cited from earlier work
synovial cell cultures = conditions: exogenous IL-18, synovial cell cultures; ref Gracie et al., 1999; cited from earlier work

GM-CSF: recombinant GM-CSF (100 ng/ml)
persistence of SOCS mRNA induction (WT mouse BM neutrophils): only Cish mRNA levels were sustained at later time points
CIS induction and STAT5 phosphorylation [1]: CIS induction and STAT5 phosphorylation
STAT5 activation, later time points (CIS−/− BM neutrophils; CIS−/− vs WT neutrophils, 100 ng/ml GM-CSF, 2 h after stimulation): prolonged expression of STAT5 activation at later time points
JAK2-STAT5 activation after cytokine withdrawal (CIS−/− BM neutrophils; GM-CSF-primed (3 h) then washed CIS−/− neutrophils): Extended JAK2-STAT5 activation
STAT3 and Akt dephosphorylation after cytokine withdrawal (CIS−/− BM neutrophils; GM-CSF-primed (3 h) then washed, WT vs CIS−/− neutrophils): kinetics of STAT3 and Akt dephosphorylation were similar
p38 MAPK and SAPK/JNK activation after cytokine withdrawal (CIS−/− BM neutrophils; GM-CSF-primed then washed CIS−/− neutrophils): prolonged activation of p38 MAPK and SAPK/JNK
cell surface GM-CSFRβ expression after stimulation [2]: higher cell surface GM-CSFRβ expression
A1/Bfl-1 induction ([3]; BM neutrophils): selectively induced the pro-survival protein A1/Bfl-1
A1/Bfl-1 level upon cytokine withdrawal ([3]; CIS−/− neutrophils upon GM-CSF withdrawal): sustained for a longer period
cleaved caspase-3 induction upon cytokine withdrawal [3]: delayed induction of cleaved caspase-3
Mcl-1 expression [3]: no difference in the expression of prosurvival Mcl-1 protein
CXCL2 and CCL3 secretion [4]: secreted higher levels of CXCL2 and CCL3 chemokines
cell surface CCRL2 expression (CCRL2 on BM neutrophils): enhanced cell surface CCRL2 expression
differentiation into GM-Macs [5]: accelerated differentiation into GM-Macs
chemokine production by monocytes [6]: produced higher levels of chemokines
gene expression change, 24 h ([7]; CIS−/− neutrophils, 24 h): extensive transcriptional changes
gene expression change, 4 h ([7]; CIS−/− vs WT neutrophils, 4 h): little difference in gene expression

IL-5: cytokine signaling through the common β chain
eosinophil numbers [8]: greater numbers
Cish expression in eosinophils (eosinophils): can induce Cish expression

CC/C(=C(\c1ccccc1)c1ccc(OCCN(C)C)cc1)c1ccccc1 [tamoxifen]
progression of EAE [9]: inhibited the progression of EAE

IL-18: IL-1 family member; exogenous IL-18
effect on CIA, exogenous IL-18 (IL-18; ref Gracie et al., 1999): prime CIA
secretion of GM-CSF (along with nitric oxide, TNF, and IFN-γ) (synovial cell cultures): promote the secretion of GM-CSF

B1: IL-18–binding protein: endogenous inhibitor of IL-18 (protein, UniProt O95998 31-194, looked up)
Interleukin-18-binding protein: TPVSQTTTAATASVRSTKDPCPSQPPVFPAAKQCPALEVTWPEVEVPLNGTLSLSCVACSRFPNFSILYWLGNGSFIEHLPGRLWEGSTSRERGSTGTQLCKALVLEQLTPALHSTNFSCVLVDPEQVVQRHVVLAQLWAGLRATLPPTQEALPSSHSSPQQQG
effect on CIA, IL-18 inhibition (IL-18; ref Plater-Zyberk et al., 2001): alleviation of CIA

B2: G-CSF: recombinant G-CSF (100 ng/ml) (protein, UniProt P09919 31-207, looked up)
Granulocyte …: TPLGPASSLPQSFLLKCLEQVRKIQGDGAALQEKLVSECATYKLCHPEELVLLGHSLGIPWAPLSSCPSQALQLAGCLSQLHSGLFLYQGLLQALEGISPELGPTLDTLQLDVADFATTIWQQMEELGMAPALQPTQGAMPAFASAFQRRAGGVLVASHLQSFLEVSYRVLRHLAQP
cell surface GM-CSFRβ expression after stimulation [2]: no such difference
cleaved caspase-3 induction upon cytokine withdrawal [3]: rapid induction of cleaved caspase-3
Mcl-1 expression [3]: no difference in the expression of prosurvival Mcl-1 protein
